The RNAGym collection of RNA variant scans (doi:10.1126/science.aae0568)
Variants at the floor of the assay were thinned out.

B1: tRNA (parent)
chain: GUUCCGUUGGCGUAAUGGUAACGCGUCUCCCUCCUAAGGAGAAGACUGCGGGUUCGAGUCCCGUACGGAACG

Variants of: B1
Test: yeast fitness relative to wild type (ratio to wild type); higher = fitter; tRNA-Arg(CCU), competitive growth, 37 C, YPD
How it was run: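 Start and end populations of a pooled competition were compared by 100-nucleotide paired-end sequencing of gene amplicons. The Saccharomyces cerevisiae strains carried tRNA-Arg(CCU) gene variants at the native genomic locus, synthesised with a 3% per-site mutation rate at 69 sites, and competed in YPD at 37°C for 24 hours in six parallel replicates. Darwinian fitness relative to wild type was based on the change in genotype frequencies. Genotypes required ≥ 100 starting reads, and estimates < 0.5 were set to 0.5.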

Row | Variant | yeast fitness
1 | C5A A15G C34U A40C G56A G63A | ≤ 0.5
2 | C5A A15G G18C C29A U54A A65C | ≤ 0.5
3 | C5A A15U | 0.626
4 | C5A A15U A21U | 0.56
5 | C5A A15U A21U C61U A69C | ≤ 0.5
6 | C5A A15U A21U C66U G67U A70G | ≤ 0.5
7 | C5A A15U A21U U32C | ≤ 0.5
8 | C5A A15U C24G | ≤ 0.5
9 | C5A A15U C31G G39A G58A | ≤ 0.5
10 | C5A A15U G38C G39A A43C C60G A65C | ≤ 0.5
11 | C5A A15U U47C | ≤ 0.5
12 | C5A A15U U64C | 0.615
13 | C5A A20C | 0.799
14 | C5A A20C A36C A45C | ≤ 0.5
15 | C5A A20C A36G | 0.626
16 | C5A A20C C22A A36C A69U | 0.587
17 | C5A A20C C22A A36C C55A A69U | ≤ 0.5
18 | C5A A20C C22A A36C C61U | 0.531
19 | C5A A20C C22A C24U C31U | 0.685
20 | C5A A20C C24A | 0.575
21 | C5A A20C C29G A65U | ≤ 0.5
22 | C5A A20G | 0.933
23 | C5A A20G A65U | ≤ 0.5
24 | C5A A20G C24U G38C G56C | ≤ 0.5

Row | Variant | yeast fitness
25 | C5A A20G C30A A40U G41C C61G G63C | 0.565
26 | C5A A20G U26A A40G G58C G67U | ≤ 0.5
27 | C5A A20G U26C A40C | ≤ 0.5
28 | C5A A20G U35G G41A G56A A70C | ≤ 0.5
29 | C5A A20U A21U C34G A65G G67A | ≤ 0.5
30 | C5A A20U A36G | ≤ 0.5
31 | C5A A20U A37G | ≤ 0.5
32 | C5A A20U A65G | 0.591
33 | C5A A20U A70G | ≤ 0.5
34 | C5A A20U C27A A42G A43G A57C G67C | 0.565
35 | C5A A20U C27G G41A A57U U64A | 0.642
36 | C5A A20U C29A G68A | ≤ 0.5
37 | C5A A20U C31G C49G | ≤ 0.5
38 | C5A A20U C31G C61U | ≤ 0.5
39 | C5A A20U C31G G58A C62U A69C | ≤ 0.5
40 | C5A A20U C55U C61U A65G | ≤ 0.5
41 | C5A A21C | 0.821
42 | C5A A21C A43U C46G | 0.541
43 | C5A A21C A43U C46G C61G | ≤ 0.5
44 | C5A A21C A43U C46G G50U C61G | ≤ 0.5
45 | C5A A21C C27A | 0.568
46 | C5A A21C C30G C34U G38C C49U A70C | 0.551
47 | C5A A21C C30G C34U G58C | ≤ 0.5
48 | C5A A21C C30G C55G A70G | ≤ 0.5

Row | Variant | yeast fitness
49 | C5A A21C C34G C60G A70G | ≤ 0.5
50 | C5A A21G A65U | 0.655
51 | C5A A21G C24U A45U A57U | 0.603
52 | C5A A21G C31A | 0.642
53 | C5A A21G C31G G56C U59A C60G C62G A70C | ≤ 0.5
54 | C5A A21G C31G U53G | ≤ 0.5
55 | C5A A21G U32G | ≤ 0.5
56 | C5A A21U A65G | 0.636
57 | C5A A21U C24U C27G | ≤ 0.5
58 | C5A A21U C24U C27G C55U | ≤ 0.5
59 | C5A A21U C55A C66U | ≤ 0.5
60 | C5A A21U G50A | ≤ 0.5
61 | C5A A21U U32A G50A C60G | ≤ 0.5
62 | C5A A36C C46G | 0.532
63 | C5A A36G | 0.886
64 | C5A A36G C46A | 0.562
65 | C5A A37C | 0.77
66 | C5A A37C A40C A45U A57C A70U | ≤ 0.5
67 | C5A A37C C49A | ≤ 0.5
68 | C5A A37C C55A G56C | ≤ 0.5
69 | C5A A37G A65U | 0.532
70 | C5A A37G G51C C61G | ≤ 0.5
71 | C5A A37U A57G G63C | 0.733
72 | C5A A37U C49U | ≤ 0.5

Row | Variant | yeast fitness
73 | C5A A40C A69U | 0.539
74 | C5A A40C G41A C46U G52C | ≤ 0.5
75 | C5A A40G | 0.713
76 | C5A A40G A65G | 0.605
77 | C5A A40G C49U | 0.548
78 | C5A A40U A65U | 0.636
79 | C5A A40U G41C | 0.614
80 | C5A A40U G48C G63A | ≤ 0.5
81 | C5A A40U G67A | 0.659
82 | C5A A42C | 0.842
83 | C5A A42C G63A | ≤ 0.5
84 | C5A A42C G63C | ≤ 0.5
85 | C5A A42G | 0.964
86 | C5A A42G C49G U54C G63C A70U | ≤ 0.5
87 | C5A A42U | 0.767
88 | C5A A42U G58A | 0.614
89 | C5A A42U G67A | ≤ 0.5
90 | C5A A43C | 0.987
91 | C5A A43C A45U U53C | 0.615
92 | C5A A43C A65U | ≤ 0.5
93 | C5A A43C A69U A70C | 0.769
94 | C5A A43G | 0.903
95 | C5A A43G C55U C66G | ≤ 0.5
96 | C5A A43U | 0.783

Row | Variant | yeast fitness
97 | C5A A45G | 0.937
98 | C5A A45U | 0.877
99 | C5A A45U A69U | 0.801
100 | C5A A57C | 0.719
101 | C5A A57G | 0.767
102 | C5A A57G C66U | ≤ 0.5
103 | C5A A57U C61G | ≤ 0.5
104 | C5A A65C A70C | 0.675
105 | C5A A65U | 0.723
106 | C5A A69G | 0.908
107 | C5A A70C | 0.982
108 | C5A A70U | 0.822
109 | C5A C11A A42U U53A A57C A65G | ≤ 0.5
110 | C5A C11A G17C A43U U59A | ≤ 0.5
111 | C5A C11A U59A C60G | ≤ 0.5
112 | C5A C11G | 0.657
113 | C5A C11G A21U C60G G67A | ≤ 0.5
114 | C5A C11G A21U G44C A57U | ≤ 0.5
115 | C5A C11G A21U U28C | ≤ 0.5
116 | C5A C11G A37U C49A | 0.515
117 | C5A C11G A42U U53A | ≤ 0.5
118 | C5A C11G A45C C66G G68C | ≤ 0.5
119 | C5A C11G A57G | ≤ 0.5
120 | C5A C11G C27A C34U G39A | 0.683

Row | Variant | yeast fitness
121 | C5A C11G C29U A36U G50C U54G | ≤ 0.5
122 | C5A C11G C33A G38A | 0.552
123 | C5A C11G C33A G38A C46G A70U | ≤ 0.5
124 | C5A C11G G17A A37U C49A | ≤ 0.5
125 | C5A C11G G38C G58C | ≤ 0.5
126 | C5A C11G G41C C66U | ≤ 0.5
127 | C5A C11U | 0.856
128 | C5A C11U C29U C31U A42C A69C | ≤ 0.5
129 | C5A C11U C30A A57G | ≤ 0.5
130 | C5A C11U C31G | 0.558
131 | C5A C11U C31U C49G C61A | ≤ 0.5
132 | C5A C11U C34A A40U A42U G68A | ≤ 0.5
133 | C5A C11U C46U G50C | 0.709
134 | C5A C11U G18C U19A C27A C33A C61G A70G | ≤ 0.5
135 | C5A C11U U13C | 0.57
136 | C5A C11U U13G C29G C33A C46A | 0.575
137 | C5A C22A | 0.831
138 | C5A C22A A40G | ≤ 0.5
139 | C5A C22A C24A U26C | ≤ 0.5
140 | C5A C22A C33U A36C | 0.502
141 | C5A C22A G50C A69C | 0.845
142 | C5A C22G A37C A40C | 0.736
143 | C5A C22G C24G C31U A43U G48A | 0.544
144 | C5A C22G C24G C31U A43U G48A A69U | 0.507

Row | Variant | yeast fitness
145 | C5A C22G C27G A36U A40C | ≤ 0.5
146 | C5A C22G C27G A36U A40C G67A | ≤ 0.5
147 | C5A C22G C29A A43U | 0.574
148 | C5A C22G C29G C31G | 0.627
149 | C5A C22G C29G C31G C61A | 0.529
150 | C5A C22G C49U A57C | 0.779
151 | C5A C22G U26A A57C G67A A69U | ≤ 0.5
152 | C5A C22G U47C | ≤ 0.5
153 | C5A C22U A57G | 0.612
154 | C5A C22U C27G C30G A45U C62A | ≤ 0.5
155 | C5A C22U C27G C30G A57U | ≤ 0.5
156 | C5A C22U C29U A42U | ≤ 0.5
157 | C5A C22U C31G C60A | ≤ 0.5
158 | C5A C22U G39A A69U | ≤ 0.5
159 | C5A C22U G39A C61U | 0.503
160 | C5A C22U G51C | ≤ 0.5
161 | C5A C22U U53C U59G C61G C62U | ≤ 0.5
162 | C5A C24A U26G A43C A69U | ≤ 0.5
163 | C5A C24G | 0.621
164 | C5A C24G A36C A70C | ≤ 0.5
165 | C5A C24G A65G C66U | ≤ 0.5
166 | C5A C24G A65U | 0.694
167 | C5A C24G A70U | ≤ 0.5
